Assay outcomes from PubChem BioAssay.
This is a sample that favours compounds with a hit; in the whole collection about 1.4% have one here.
CAL PDZ FP-1 = untagged CAL PDZ binding inhibitors, primary screen, biochemical, fluorescence polarization, HTS; Golgi-associated PDZ and coiled-coil motif-containing protein (Homo sapiens), Q9HD26; purified CAL PDZ, TMR-peptide fluorescence polarization, 1 h; inhibition, % at 24.9 µM; actives 0.92% (n = 300,000); AID 602252, 2012;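 active = mean inhibition of at least 30% with at least half of replicates also reaching 30%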;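 also: 0% = DMSO neutral control and 100% = excess unlabeled competitor peptide PRC23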
DYRK1A inh = rat Dyrk1A kinase inhibitors, primary screen, biochemical, single point, plate reader; Dual specificity tyrosine-phosphorylation-regulated kinase 1A (Rattus norvegicus), Q63470; ADP-Glo luminescence, NFATc1 peptide; inhibition, % at 12.5 µM; actives 0.43% (n = 310,000); in the data active = inhibition above about 50%;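 also: plate controls were vehicle with enzyme for no effect and no enzyme for full effect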
ARNT TACC3 PPI = disruptors of ARNT/TACC3 protein interaction, primary screen, biochemical, AlphaScreen, single concentration; AlphaScreen His-ARNT PAS-B/GST-TACC3 binding, luminescence; TACC3 fragment carries E629A point mutation; inhibition, % at 9.99 µM; actives 0.66% (n = 390,000); AID 623870, 2012;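 active = mean inhibition of replicates at least 50% and at least half of replicates each reaching 50%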;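 also: 0% = complete ARNT plus TACC3 wells and 100% = ARNT alone without TACC3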
CAL PDZ FP-2 = CAL PDZ peptide-binding inhibitors, primary screen, biochemical, fluorescence polarization, Cer-tagged CAL PDZ, HTS | actives 0.02% (n = 330,000) | purified CAL PDZ, TMR-peptide fluorescence polarization, 1 h | inhibition, % at 20 µM | Golgi-associated PDZ and coiled-coil motif-containing protein (Homo sapiens), Q9HD26 | AID 504414, 2011;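 active = highest replicate inhibition of at least 40%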;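 also: plate controls were DMSO neutral control wells for no effect and unlabeled competitor peptide control wells for full effect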
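Read-out basis: mP drop reported as inhibition | Assay system: Tagged CAL PDZ protein CerCALP, purified | Benchmarks: Unlabelled peptide for full inhibition, DMSO wells as neutral | Schedule: 1 h incubation at room temperature before polarization reading | Buffer or medium: Sodium phosphate/NaCl buffer pH 7.4 with TCEP, IgG, Thesit | Doses: Single point, 20 µM | Measured by: Fluorescence polarization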
* marks the source's active call; other numbers are inactive results; / = not tested or not shown.

SMILES	CAL PDZ FP-1	DYRK1A inh	ARNT TACC3 PPI	CAL PDZ FP-2
COc1ccc(C(=O)CSc2nnc(CNC(=O)c3ccccc3)o2)cc1	52*	-2	-8	0
O=C(c1ccc(N2CCCC2=O)cc1)N1CCN(c2ccccc2F)CC1	56*	4	2	-1
Cc1cc(CN(C)C(=O)C2CCC(=O)N(CCc3ccccc3)C2)n[nH]1 (configuration not stated)	35*	-4	-2	-2
CCNC(=O)COC(=O)c1ccc(-n2nc(C)cc2C)cc1	3	-7	-1	-1
COc1ccc(NC(=O)Nc2ccc3c(c2)C(=O)N([C@H](C)CO)C[C@H](C)[C@H](CN(C)S(=O)(=O)c2cn(C)cn2)O3)cc1	/	/	4	/
CSC(=S)N/N=C/c1ccc(Br)cc1	4	-1	2	0
COc1ccccc1-c1nnc(NC(=O)c2ccc(S(=O)(=O)N(C)C)cc2)o1	3	-2	57*	-3
CC(CNC(=O)COc1ccccc1)OC(=O)Nc1cccc(Cl)c1 (configuration not stated)	-3	7	-10	-3
COc1cccc(C(=O)Nc2ccc3c(c2)C(=O)N(C)[C@H]2CC[C@H](CC(=O)NCC4CC4)O[C@H]2CO3)c1	/	/	5	/
Cc1ccc(NC2C(=O)NC(=O)NC2=O)cc1	-4	1	41*	-1
CCn1c(C)nc2cc(C(=O)N/N=C/c3cccc(OC)c3O)ccc21	-11	-1	40*	-3
CC(NNC(=S)N1CCN(c2ccccn2)CC1)c1nccc2ccccc12 (configuration not stated)	-2	6	63*	-1
O=C(C[C@@H]1CC[C@@H]2[C@H](COC[C@@H](O)CN2C(=O)Nc2ccccc2)O1)NCCc1ccncc1	/	/	-8	/
C/C=C/c1cccc(-c2nc(C(=O)NCc3ccccc3)cc3c2[C@@H](CCO)N([S@](=O)C(C)(C)C)C3)c1	/	/	15	/
CCOc1ccccc1-n1c(SCC(=O)N2CCOCC2)nnc1-c1ccccn1	42*	-2	21	/
CC(=O)NCCc1nc2ccccc2[nH]1	/	-3	-5	-1
O=S(=O)(N[C@H]1CC[C@H](CCn2cc(-c3cccc(F)c3)nn2)O[C@H]1CO)c1ccccc1	/	/	-1	/
COCCn1c(SCC(=O)Nc2ccc(OC)c(S(N)(=O)=O)c2)nc2ccccc2c1=O	41*	2	-6	0
CC1=NN(c2nc3ccccc3[nH]2)C(=O)/C1=C/N(C)C	-1	6	68*	-1
COc1cc(OCC(=O)NC(C)C)cc2c1C(=O)O[C@@H](C)CCCC(=O)CCCCC2	46*	-5	11	/
COc1cc(CNCc2ccccn2)ccc1OCc1ccccc1Cl	0	2	30	0
Cc1ccc(NC(=O)CN2CCCC2c2cccn2C)cc1C (configuration not stated)	-6	-1	17	-1
CCCc1cc(CNC(=O)C2CCC(=O)N(CCc3cccc(F)c3)C2)on1 (configuration not stated)	35*	2	-1	-1
Cc1ccc(CCNC(=O)C2CCC(=O)N(Cc3cccc(F)c3)C2)cc1 (configuration not stated)	59*	-4	-6	0
CCc1ccccc1OCC(=O)Nc1ccc(F)c(S(=O)(=O)N2CCOCC2)c1	31*	-6	/	0
SMILES	CAL PDZ FP-1	DYRK1A inh	ARNT TACC3 PPI	CAL PDZ FP-2
Cc1ccnc(NC(=O)c2sc3cc(Cl)ccc3c2Cl)c1	81*	7	-9	-1
O=C(N/N=C(\c1ccccc1)c1cccnc1)c1cccc(F)c1	-2	/	57*	-4
COc1ccccc1NC(=O)CCC(=O)Nc1cc(OC)c(NC(=O)c2cccs2)cc1OC	/	-5	26*	0
COc1ccc(OC)c(NC(=O)CN2c3cccc4cccc(c34)S2(=O)=O)c1	-5	-2	2	-1
CCOc1cc(/C=N/NC(=O)c2cccnc2)ccc1O	-2	0	8	-2
C[C@@H]1CCCCO[C@@H](CN(C)S(=O)(=O)c2ccc(Cl)cc2)[C@H](C)CN([C@@H](C)CO)C(=O)c2cc(NC(=O)c3ccncc3)ccc2O1	/	/	3	/
CCCC#Cc1ccc([C@H]2[C@H](CO)N3CCCCN(S(=O)(=O)Cc4ccccc4)C[C@@H]23)cc1	/	/	18	/
CC1CCCCC12NC(=O)N(CC(=O)OCc1cccc(F)c1)C2=O (configuration not stated)	56*	/	-29	0
CCCNC(=O)COC(=O)c1ccc(OCC(=O)Nc2ccccc2OC)c(OC)c1	9	3	-5	1
COc1ccc(C(=O)Nc2c(N)nc(SCC(=O)NCC3CCCO3)[nH]c2=O)cc1OC (configuration not stated)	92*	/	-3	-1
Cc1cccc(N2CCN(C(=O)c3cccc(S(=O)(=O)N4CCCCC4)c3)CC2)c1C	69*	1	5	0
NS(=O)(=O)c1ccc2nc(NC(=O)c3ccc4c(c3)OCCO4)sc2c1	63*	-1	-17	-1
C=CCNCCCCOc1ccc(OCC)cc1	45*	4	-3	/
C[C@@H]1CN([C@@H](C)CO)C(=O)c2cc(NC(=O)c3ccccc3)ccc2O[C@@H](C)CCCCO[C@H]1CN(C)S(=O)(=O)c1cccs1	/	/	3	/
CCS(=O)(=O)N[C@H]1C=C[C@H](CC(=O)NC2Cc3ccccc3C2)O[C@H]1CO	/	/	2	/
Cc1ccc(NC(=O)C(NC2CCCC2)c2ccccc2)cc1Cl (configuration not stated)	58*	0	-2	-1
COc1ccc(NC(=O)Nc2ccc3c(c2)[C@@H]2C[C@@H](CC(=O)NCc4ccccn4)O[C@@H](CO)[C@@H]2O3)cc1	/	/	0	/
COc1ccc2cc(S(=O)(=O)N3CCN(C)CC3)ccc2c1	7	-7	/	-2
CO[C@H]1CN(C)C(=O)c2cc(NS(=O)(=O)CC(F)(F)F)ccc2OC[C@@H](C)N(CCC(F)(F)F)C[C@H]1C	/	/	-2	/
COc1ccccc1-c1c(C)nn2c(-c3ccccc3)cc(C)nc12	-1	-4	10	-2
CO[C@@H]1CN(C)C(=O)c2cc(NC(=O)C3CCCCC3)ccc2OC[C@H](C)N(C)C[C@@H]1C	/	/	-18	/
CCOC(=O)C1=C(C)NC(C)=C(C(=O)OC)C1c1ccco1 (configuration not stated)	36*	1	0	-1
COC(=O)C[C@H]1C[C@@H]2c3cc(NS(=O)(=O)c4ccc(F)cc4)ccc3O[C@@H]2[C@@H](CO)O1	/	/	0	/
O=C(c1ccccc1)N1CCN(CC(O)COCC2CC=CCC2)CC1 (configuration not stated)	1	-10	0	1
CCc1nnc(NC(=O)c2ccc(S(=O)(=O)N(CCOC)CCOC)cc2)o1	-4	-3	46*	-1
C[C@@H]1CCCCO[C@@H](CN(C)Cc2ccc(Cl)c(Cl)c2)[C@@H](C)CN([C@@H](C)CO)C(=O)c2cc(NS(=O)(=O)c3ccccc3)ccc2O1	/	/	9	/
